The source of these data is ChEMBL document CHEMBL3525992, “Identification of 20(S)-protopanaxadiol metabolites in human liver microsomes and human hepatocytes” (Drug Metab Dispos, 2011).

A short description of data set [1]: Drug metabolism in human hepatocytes assessed as metabolite 2 ((20S,24S)-epoxydammarane-3,12,25-triol) formation at 50 uM after 180 mins by liquid chromatography-electrospray ionization ion trap mass spectrometry. As to conditions: 3 h. In kind it is ADME, cell-based, Hepatocyte.
Data set [2] can be described thus: Drug metabolism in human hepatocytes assessed as metabolite 7-1 ((2S,3S,4S,5R,6S)-6-(2-((2S,5S)-5-((3S,5R,8R,9R,10R,12R,14R,17S)-3,12-dihydroxy-4,4,8,10,14-pentamethylhexadecahydro-1H-cyclopenta[a]phenanthren-17-yl)-5-methyltetrahydrofuran-2-yl)propan-2-yloxy)-3,4,5-trihydroxytetrahydro-2H-pyran-2-carboxylic acid) formation at 50 uM after 180 mins by liquid chromatography-electrospray ionization ion trap mass spectrometry. As to conditions: 3 h. In kind it is ADME, cell-based, Hepatocyte.

The subject of data set [3] is Liver microsome. The data set can be described thus: Drug metabolism in mixed human liver microsomes assessed as metabolite 5 ((20S,24R)-epoxydammarane-12,25-diol-3-one) formation at 50 uM after 60 mins by liquid chromatography-electrospray ionization ion trap mass spectrometry. As to conditions: 1 h. In kind it is ADME. The method in brief:
(§1)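 Pooled human liver microsomes, 1.0 mg/ml protein, with substrate 50 µM in 100 mM potassium phosphate pH 7.4 (final MeOH 0.1% v/v). Preincubated 3 min at 37°C, started with NADPH 2.0 mM, run 60 min, stopped with ice-cold acetonitrile. Controls lacked NADPH or substrate; duplicates. Metabolites profiled by LC/ESI ion-trap MSn.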

Data set [4] can be described thus: Drug metabolism in human hepatocytes assessed as metabolite 6 ((24S,25)-epoxydammarane-3,12,20-triol formation at 50 uM after 180 mins by liquid chromatography-electrospray ionization ion trap mass spectrometry. In kind it is ADME, cell-based, Hepatocyte. Particulars: 3 h.
For data set [5], the system named is Liver microsome. The data set can be described thus: Drug metabolism in mixed human liver microsomes assessed as metabolite 2 ((20S,24S)-epoxydammarane-3,12,25-triol) formation at 50 uM after 60 mins by liquid chromatography-electrospray ionization ion trap mass spectrometry. It counts as ADME. As to conditions: 1 h. In short, it runs like this: as §1
For orientation: Microsomes from liver hold many membrane-bound enzymes, among them those of drug oxidation.

Data set [6] can be described thus: Retention time of the compound at 100 uM measured after 60 mins by liquid chromatography-electrospray ionization ion trap mass spectrometry in presence of 10 uM 3-chloroperoxybenzoic acid. It counts as physicochemical. Particulars: 1 h. In short, it runs like this:
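PPD 100 µM oxidised chemically with m-CPBA 10 µM in CH₂Cl₂, stirred at room temperature for 15 and 60 min. Mixture poured into Na₂CO₃-saturated ice water and extracted three times with ether before LC/MS analysis.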

Data set [7] has as its system Liver microsome. In words: Drug metabolism in mixed human liver microsomes assessed as glucuronide conjugate metabolite level at 50 uM after 120 mins by liquid chromatography-electrospray ionization ion trap mass spectrometry in presence of UDPGA. In kind it is ADME. As to conditions: 2 h. The method in brief:
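Pooled human liver microsomes, 1.0 mg/ml protein, in 50 mM Tris-HCl pH 7.4 with 10 mM MgCl₂, 2 mM UDPGA and 25 µg/mL alamethicin. Preincubated 3 min at 37°C, started with substrate 50 µM (final MeOH 0.1%), run 120 min, stopped with ice-cold acetonitrile. Time-0 controls; duplicates. Analysed by LC/ESI ion-trap MSn.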

Data set [8] is described as follows: Oral bioavailability in rat at 25 mg/kg. Particulars: in vivo. In kind it is ADME, organism-based.
A short description of data set [9]: Drug excretion in Sprague-Dawley rat feces assessed as metabolite 2 ((20S,24S)-epoxydammarane-3,12,25-triol) level at 100 mg/kg/day, po qd for 11 days administered via gavage by liquid chromatography-electrospray ionization ion trap mass spectrometry. Also on record: route oral. Particulars: in vivo, 264 h. It counts as ADME, organism-based. In short, it runs like this: (§2)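 Rats given PPD by gavage at 100 mg/kg/day once daily for 11 days, as a 10 mg/ml solution in 0.5% carboxymethyl cellulose sodium, 0.5% polysorbate-80 and 99% saline; 20 rats housed singly in metabolic cages. Feces collected over 0–288 h and frozen at -20°C; blank feces taken before dosing.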

Data set [10] in a line: Drug metabolism in human hepatocytes assessed as metabolite 6-1 ((3S,6S)-6-((3S,5R,8R,9R,10R,12R,14R,17S)-3,12-dihydroxy-4,4,8,10,14-pentamethylhexadecahydro-1H-cyclopenta[a]phenanthren-17-yl)-2-methylheptane-2,3,6-triol) formation at 50 uM after 180 mins by liquid chromatography-electrospray ionization ion trap mass spectrometry. It counts as ADME, cell-based, Hepatocyte. Particulars: 3 h.

The nature of data set [11]: Oral bioavailability in dog at 8 mg/kg. It counts as ADME, organism-based, Canis lupus familiaris. Particulars: in vivo.
Data set [12] is described as follows: Drug excretion in Sprague-Dawley rat feces assessed as metabolite 5 ((20S,24R)-epoxydammarane-12,25-diol-3-one) level at 100 mg/kg/day, po qd for 11 days administered via gavage by liquid chromatography-electrospray ionization ion trap mass spectrometry. Also on record: route oral. In kind it is ADME, organism-based. Particulars: in vivo, 264 h. The method in brief:
as §2

The nature of data set [13]: Drug metabolism in human hepatocytes assessed as metabolite 6-2 ((3R,6S)-6-((3S,5R,8R,9R,10R,12R,14R,17S)-3,12-dihydroxy-4,4,8,10,14-pentamethylhexadecahydro-1H-cyclopenta[a]phenanthren-17-yl)-2-methylheptane-2,3,6-triol) formation at 50 uM after 180 mins by liquid chromatography-electrospray ionization ion trap mass spectrometry. It counts as ADME, cell-based, Hepatocyte. Particulars: 3 h.

A short description of data set [14]: Drug metabolism in human hepatocytes assessed as metabolite 7-2 ((2S,3S,4S,5R,6S)-6-(2-((2R,5S)-5-((3S,5R,8R,9R,10R,12R,14R,17S)-3,12-dihydroxy-4,4,8,10,14-pentamethylhexadecahydro-1H-cyclopenta[a]phenanthren-17-yl)-5-methyltetrahydrofuran-2-yl)propan-2-yloxy)-3,4,5-trihydroxytetrahydro-2H-pyran-2-carboxylic acid) formation at 50 uM after 180 mins by liquid chromatography-electrospray ionization ion trap mass spectrometry. It counts as ADME, cell-based, Hepatocyte. As to conditions: 3 h.

Data set [15] is described as follows: Drug metabolism in human hepatocytes assessed as metabolite 4 ((20S,24S)-epoxydammarane-12,25-diol-3-one) formation at 50 uM after 180 mins by liquid chromatography-electrospray ionization ion trap mass spectrometry. In kind it is ADME, cell-based, Hepatocyte. Particulars: 3 h.
A short description of data set [16]: Drug metabolism in human hepatocytes assessed as metabolite 5 ((20S,24R)-epoxydammarane-12,25-diol-3-one) formation at 50 uM after 180 mins by liquid chromatography-electrospray ionization ion trap mass spectrometry. In kind it is ADME, cell-based, Hepatocyte. As to conditions: 3 h.
Data set [17] can be described thus: Drug metabolism in human hepatocytes assessed as metabolite 3 ((20S,24R)-epoxydammarane-3,12,25-triol) formation at 50 uM after 180 mins by liquid chromatography-electrospray ionization ion trap mass spectrometry. In kind it is ADME, cell-based, Hepatocyte. As to conditions: 3 h.
The nature of data set [18]: Drug excretion in Sprague-Dawley rat feces assessed as metabolite 4 ((20S,24S)-epoxydammarane-12,25-diol-3-one) level at 100 mg/kg/day, po qd for 11 days administered via gavage by liquid chromatography-electrospray ionization ion trap mass spectrometry. It counts as ADME, organism-based. On the set-up: route oral. Particulars: in vivo, 264 h. The method in brief: as §2

Data set [19] has as its system Liver microsome. The data set can be described thus: Drug metabolism in mixed human liver microsomes assessed as metabolite 3 ((20S,24R)-epoxydammarane-3,12,25-triol) formation at 50 uM after 60 mins by liquid chromatography-electrospray ionization ion trap mass spectrometry. In kind it is ADME. As to conditions: 1 h. The method in brief: as §1
Data set [20] has as its system Liver microsome. In words: Drug metabolism in mixed human liver microsomes assessed as metabolite 6 ((24S,25)-epoxydammarane-3,12,20-triol formation at 50 uM after 60 mins by liquid chromatography-electrospray ionization ion trap mass spectrometry. Particulars: 1 h. In kind it is ADME. The method in brief:
as §1

The nature of data set [21]: Drug excretion in Sprague-Dawley rat feces assessed as metabolite 3 ((20S,24R)-epoxydammarane-3,12,25-triol) level at 100 mg/kg/day, po qd for 11 days administered via gavage by liquid chromatography-electrospray ionization ion trap mass spectrometry. Particulars: in vivo, 264 h. Also on record: route oral. In kind it is ADME, organism-based. In short, it runs like this: as §2

The test system of data set [22] is Liver microsome. The data set can be described thus: Drug metabolism in mixed human liver microsomes assessed as metabolite 4 ((20S,24S)-epoxydammarane-12,25-diol-3-one) formation at 50 uM after 60 mins by liquid chromatography-electrospray ionization ion trap mass spectrometry. It counts as ADME. Particulars: 1 h. The method in brief: as §1

Take `CC(C)=CCC[C@](C)(O)[C@H]1CC[C@]2(C)[C@@H]1[C@H](O)C[C@@H]1[C@@]3(C)CC[C@H](O)C(C)(C)[C@@H]3CC[C@]12C`: the Drug metabolism result in [1] was “metabolite_detected”; in data set [2], “metabolite_detected”; in data set [3] it was “metabolite_detected”; in data set [4] it was “metabolite_detected”; in data set [5], “metabolite_detected”; in data set [7] it was “metabolite_not_detected”. Further, the Drug metabolism entry in data set [10], in data set [13], in data set [14], in data set [15], in data set [16] and in data set [17] was “metabolite_detected” each time. Also, the Drug metabolism entry in data set [19], in data set [20] and in data set [22] was “metabolite_detected” in each case. Besides, the Retention_time in data set [6] was 22.3 min. The bioavailability in data set [8] was 31%; in data set [11], 9.6%. In addition, the Drug excretion result in data set [9], in [12], in data set [18] and in data set [21] was “metabolite_detected” in each case.

By bioavailability is commonly meant dose-corrected exposure relative to a reference, in per cent. A lower bioavailability goes with little systemic uptake.
